Reference: ChEMBL document CHEMBL2321804, “Development of small-molecule P-gp inhibitors of the N-benzyl 1,4-dihydropyridine type: novel aspects in SAR and bioanalytical evaluation of multidrug resistance (MDR) reversal properties” (Bioorg Med Chem, 2013)

Experiments:
[1] = biological target: T1, ATP-dependent translocase ABCB1 (Homo sapiens, UniProt P08183); assay: Inhibition of human MDR1 expressed in mouse L5178Y cells assessed as […] by measuring fluorescence activity ratio at 10 uM preincubated for 10 mins measured after 40 mins relative to control; assay type: cell-based
T1 sequence (P08183 whole entry): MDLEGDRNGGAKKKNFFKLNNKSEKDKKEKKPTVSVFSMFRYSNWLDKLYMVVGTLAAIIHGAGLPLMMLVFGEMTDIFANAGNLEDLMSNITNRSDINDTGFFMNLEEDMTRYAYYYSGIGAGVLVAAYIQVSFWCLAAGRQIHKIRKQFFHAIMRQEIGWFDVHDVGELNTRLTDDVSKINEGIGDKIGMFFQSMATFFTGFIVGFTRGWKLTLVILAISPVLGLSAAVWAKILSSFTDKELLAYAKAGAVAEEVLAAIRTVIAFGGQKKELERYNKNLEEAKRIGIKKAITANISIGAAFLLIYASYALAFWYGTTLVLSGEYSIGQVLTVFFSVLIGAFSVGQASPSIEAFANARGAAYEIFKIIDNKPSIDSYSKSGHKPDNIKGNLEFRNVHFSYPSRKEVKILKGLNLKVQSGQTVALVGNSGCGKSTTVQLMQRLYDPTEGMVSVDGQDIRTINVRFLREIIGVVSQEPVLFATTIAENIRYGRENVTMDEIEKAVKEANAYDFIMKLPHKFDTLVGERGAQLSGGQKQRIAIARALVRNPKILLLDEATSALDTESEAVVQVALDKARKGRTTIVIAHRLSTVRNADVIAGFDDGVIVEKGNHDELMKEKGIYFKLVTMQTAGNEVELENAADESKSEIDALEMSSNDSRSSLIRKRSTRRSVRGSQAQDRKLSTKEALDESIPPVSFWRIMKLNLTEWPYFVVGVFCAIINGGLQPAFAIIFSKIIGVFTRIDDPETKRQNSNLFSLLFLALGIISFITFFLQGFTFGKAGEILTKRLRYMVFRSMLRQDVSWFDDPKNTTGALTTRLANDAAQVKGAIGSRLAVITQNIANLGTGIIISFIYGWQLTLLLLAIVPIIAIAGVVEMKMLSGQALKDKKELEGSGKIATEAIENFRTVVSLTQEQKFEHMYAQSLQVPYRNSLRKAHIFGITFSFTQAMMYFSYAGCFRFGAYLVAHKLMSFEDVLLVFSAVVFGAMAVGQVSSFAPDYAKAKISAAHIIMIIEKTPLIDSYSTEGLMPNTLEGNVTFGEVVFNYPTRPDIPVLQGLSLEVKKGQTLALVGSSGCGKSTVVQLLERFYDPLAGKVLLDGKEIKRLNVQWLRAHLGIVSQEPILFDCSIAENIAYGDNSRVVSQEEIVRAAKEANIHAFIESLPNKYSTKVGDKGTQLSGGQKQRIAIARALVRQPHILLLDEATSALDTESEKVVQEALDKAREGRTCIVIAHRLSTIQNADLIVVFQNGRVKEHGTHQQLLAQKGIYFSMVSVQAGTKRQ
Procedure, shortened: (§1)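 Transfected P-gp L5178Y subline and parental cells, 1 x 10^6/mL in serum-free McCoy's 5A, were preincubated 10 min at rt with inhibitor (DMSO stock 1.0 mg/mL). Rhodamine 123 followed (5 µL of 0.5 mM), 40 min at 37 °C, then two PBS washes. Flow cytometry on 1 x 10^4 cells. FAR = MDR/parental uptake, each normalised to its own untreated control.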

[2] = biological target: T1, ATP-dependent translocase ABCB1; assay: Inhibition of human MDR1 expressed in mouse L5178Y cells assessed as […] by measuring fluorescence activity ratio at 1 uM preincubated for 10 mins measured after 40 mins relative to control; assay type: cell-based; procedure, shortened: as §1
[3] = Cytotoxicity against mouse L5178Y cells assessed as cell viability at 10 uM after 24 hrs by MTT assay; assay type: cell-based; details: read-out: Activity
Procedure, shortened: (§2)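 Parental L5178Y mouse T-lymphoma cells and the human mdr1-transfected P-gp subline were kept in McCoy's 5A with 10% FCS, 2 mM L-glutamine and gentamicin, 37 °C, 5% CO2; the subline also got colchicine 60 ng/mL. Dihydropyridines were added at 1 to 80 µM final, 24 h at 37 °C. MTT was read at 560 nm after SDS/acetic acid/DMSO lysis. Triplicate runs.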

[4] = Cytotoxicity against mouse L5178Y cells expressing p-gp assessed as cell viability at 10 uM after 24 hrs by MTT assay; assay type: ADME, cell-based; details: read-out: Activity; procedure, shortened: as §2
[5] = Cytotoxicity against mouse L5178Y cells assessed as cell viability at 2.5 uM after 24 hrs by MTT assay; assay type: cell-based; details: read-out: Activity; procedure, shortened: as §2
[6] = Cytotoxicity against mouse L5178Y cells expressing p-gp assessed as cell viability at 2.5 uM after 24 hrs by MTT assay; assay type: ADME, cell-based; details: read-out: Activity; procedure, shortened: as §2
[7] = biological target: T1, ATP-dependent translocase ABCB1; assay: Inhibition of human MDR1 expressed mouse L5178Y cells assessed as reduction of liposomal daunorubicin IC50 for cytotoxicity at 2.5 uM after 24 hrs by MTT assay; assay type: cell-based
Procedure, shortened: (§3)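 Liposomal daunorubicin (DaunoXome) was tested in the P-gp overexpressing L5178Y subline after preincubation with inhibitor at 2.5 µM or higher levels, 24 h at 37 °C, 5% CO2. Readout was MTT, lysis, then A560. IC50 came from mean percent growth inhibition of triplicate runs.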

[8] = biological target: T1, ATP-dependent translocase ABCB1; assay: Inhibition of human MDR1 expressed mouse L5178Y cells assessed as reduction of liposomal daunorubicin IC50 for cytotoxicity at 10 uM after 24 hrs by MTT assay; assay type: cell-based
[9] = biological target: T1, ATP-dependent translocase ABCB1; assay: Inhibition of human MDR1 expressed mouse L5178Y cells assessed as reduction of liposomal daunorubicin IC50 for cytotoxicity at 5 to 10 uM after 24 hrs by MTT assay; assay type: cell-based; procedure, shortened: as §3
[10] = biological target: T1, ATP-dependent translocase ABCB1; assay: Inhibition of human MDR1 expressed mouse L5178Y cells assessed as reduction of liposomal daunorubicin IC50 for cytotoxicity at 1 uM after 24 hrs by MTT assay; assay type: cell-based; set-up: scale not given: the % may be the effect or the level left
[11] = biological target: T1, ATP-dependent translocase ABCB1; assay: Inhibition of human MDR1 expressed mouse L5178Y cells assessed as reduction of daunorubicin IC50 for cytotoxicity at 5 to 10 uM after 24 hrs by MTT assay; assay type: cell-based
Procedure, shortened: (§4)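 Daunorubicin at 0.01 to 10 µM was combined with inhibitor at 2.5, 5 or 10 µM in the P-gp overexpressing L5178Y subline, 24 h at 37 °C, 5% CO2. Readout was MTT (4 h), SDS/acetic acid/DMSO lysis, A560. IC50 came from mean percent growth inhibition, n = 3.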

[12] = biological target: T1, ATP-dependent translocase ABCB1; assay: Inhibition of human MDR1 expressed mouse L5178Y cells assessed as reduction of daunorubicin IC50 for cytotoxicity at 2.5 uM after 24 hrs by MTT assay; assay type: cell-based; set-up: scale not given: the % may be the effect or the level left; procedure, shortened: as §4
[13] = tested on: L5178Y; assay: Cytotoxicity against mouse L5178Y cells expressing p-gp after 24 hrs by MTT assay; assay type: functional, cell-based
Procedure, shortened: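 Daunorubicin, 0.01 to 10 µM, was given to the P-gp expressing L5178Y subline (McCoy's 5A, 10% FCS, colchicine 60 ng/mL) in 96-well plates, 24 h at 37 °C, 5% CO2. MTT (5 mg/mL stock) was added for 4 h, cells were lysed 30 min in SDS/acetic acid/DMSO, and A560 was read. IC50 came from mean percent growth inhibition of triplicate runs.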

[14] = tested on: L5178Y; assay: Cytotoxicity against mouse L5178Y cells after 24 hrs by MTT assay; assay type: functional, cell-based
Procedure, shortened: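 Mouse T-lymphoma L5178Y parental cells and the mdr1-transfected L5178Y mdr subline were grown in McCoy's 5A with 10% FCS (mdr subline kept in colchicine 60 ng/mL). Compounds were tested at 1 to 80 µM final for 24 h at 37 °C in 5% CO2. MTT was added for 4 h, then SDS/acetic acid/DMSO lysis and A560 read-out. Run in triplicate.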

[15] = tested on: L5178Y; assay: Ratio of IC50 for mouse L5178Y cells expressing p-gp to IC50 for mouse L5178Y cells; assay type: functional
Procedure, shortened: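 Parental L5178Y and P-gp-expressing L5178Y mdr cells were exposed to daunorubicin at 0.01–10 µM plus P-gp inhibitor for 24 h at 37 °C in 5% CO2. Viability was read by MTT (4 h) with SDS/acetic acid/DMSO lysis and A560. IC50s came from mean percent growth inhibition in triplicate, and the ratio is the mdr-line IC50 over the parental IC50.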

Compound | RFU [1] | RFU [2] | other results
COC(=O)C1=CN(Cc2ccccc2)C=CC1c1cccc2ccccc12 (configuration not stated) | 2.35 | 1.22 | 
CCOC(=O)C1=CN(Cc2ccccc2)C=CC1c1cccc2ccccc12 (configuration not stated) | 3.45 | 1.43 | 
CCOC(=O)C1=CN(Cc2ccccc2)C=CC1c1cccc(C(F)(F)F)c1 (configuration not stated) | 2.33 | 1.17 | 
COC(=O)C1=CN(Cc2ccccc2)C=CC1c1ccc(C)cc1 (configuration not stated) | 1.88 | 1.11 | 
COC(=O)C1=CN(Cc2ccccc2)C=CC1c1ccccc1OC (configuration not stated) | 1.76 | 1.13 | 
COC(=O)C1=CN(Cc2ccccc2)C=CC1c1ccc(OC)cc1 (configuration not stated) | 2.95 | 0.85 | 
CCOC(=O)C1=CN(Cc2ccccc2)C=CC1c1ccc(C)cc1 (configuration not stated) | 2.54 | 1.34 | 
CCOC(=O)C1=CN(Cc2ccccc2)C=CC1c1ccccc1OC (configuration not stated) | 2.38 | 1.18 | 
COC(=O)C1=CN(Cc2ccc(OC)cc2)C=CC1c1ccccc1 (configuration not stated) | 4.13 | 1.5 | 
CCOC(=O)C1=CN(Cc2ccc(C)cc2)C=CC1c1ccccc1 (configuration not stated) | 7.8 | 2.54 | Activity [8]: Active; Activity [11]: Active; Activity [12]: > 50%
COC(=O)C1=CN(Cc2ccccc2)C=CC1c1cccc(Cl)c1 (configuration not stated) | 1.39 | 1.12 | 
COC(=O)C1=CN(Cc2ccccc2)C=CC1c1cccc(Br)c1 (configuration not stated) | 1.22 | 1.05 | 
CCOC(=O)C1=CN(Cc2ccccc2)C=CC1c1cccc(Cl)c1 (configuration not stated) | 2.67 | 1.25 | 
COc1cccc2c1C(=O)c1c(O)c3c(c(O)c1C2=O)C[C@@](O)(C(C)=O)C[C@@H]3O[C@H]1C[C@H](N)[C@H](O)[C@H](C)O1 (stereo in doubt; form 1) [DAUNORUBICIN] |  |  | IC50 [13]: 2.32 µM; IC50 [14]: 300 nM
COc1cccc2c1C(=O)c1c(O)c3c(c(O)c1C2=O)C[C@@](O)(C(C)=O)C[C@@H]3O[C@H]1C[C@H](N)[C@H](O)[C@H](C)O1 (stereo in doubt; form 2) [DAUNORUBICIN] |  |  | Ratio IC50 [15]: >10; IC50 [13]: 7.73 µM; IC50 [14]: 730 nM
COc1ccc(CCN(C)CCCC(C#N)(c2ccc(OC)c(OC)c2)C(C)C)cc1OC (configuration not stated) [VERAPAMIL] | 2.94 | 0.89 | 

Further lines, with some results ahead:

RFU [1] | RFU [2] | Compound | other results
2.19 | 1.19 | COC(=O)C1=CN(Cc2cccc3ccccc23)C=CC1c1ccccc1 (configuration not stated) | 
2.74 | 1.28 | CCOC(=O)C1=CN(Cc2cccc3ccccc23)C=CC1c1ccccc1 (configuration not stated) | 
3.13 | 1.52 | CCOC(=O)C1=CN(Cc2ccccc2)C=CC1c1ccc(OC)cc1 (configuration not stated) | 
3.97 | 1.82 | COC(=O)C1=CN(Cc2ccccc2OC)C=CC1c1ccccc1 (configuration not stated) | 
7.8 | 1.72 | COC(=O)C1=CN(Cc2ccc(C)cc2)C=CC1c1ccccc1 (configuration not stated) | viability at 24 h, 10 µM [3]: 75%; viability at 24 h, 10 µM [4]: 75%; viability at 24 h, 2.5 µM [5]: 95%; viability at 24 h, 2.5 µM [6]: 81%; Activity [7]: Active; Activity [8]: Active
4.64 | 1.72 | CCOC(=O)C1=CN(Cc2ccccc2OC)C=CC1c1ccccc1 (configuration not stated) | 
4.89 | 1.32 | CCOC(=O)C1=CN(Cc2ccc(OC)cc2)C=CC1c1ccccc1 (configuration not stated) | viability at 24 h, 10 µM [3]: 100%; viability at 24 h, 10 µM [4]: 85%; viability at 24 h, 2.5 µM [5]: 97%; Activity [9]: Active; Activity [10]: > 60%; Activity [7]: Active; Activity [8]: Active
1.53 | 1.05 | COC(=O)C1=CN(Cc2ccccc2)C=CC1c1cccc(C(F)(F)F)c1 (configuration not stated) | 
2.76 | 1.27 | CCOC(=O)C1=CN(Cc2ccccc2)C=CC1c1cccc(Br)c1 (configuration not stated) | 
